Rows were chosen to be rich in hits. Some 2.4% of all compounds tested hit in one or more screens of this group.
PRMT1 inh: PRMT1 (human) inhibition, primary screen; Q99873; inhibition, % at 2.79 µM; recombinant PRMT1, activity-based probe fluorescence polarization; actives 1.3% (n = 370,000); AID 652257;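 active = inhibition above about 21% made by adding two undisclosed values, limit read from the data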
Target sequence (Q99873 whole entry, looked up): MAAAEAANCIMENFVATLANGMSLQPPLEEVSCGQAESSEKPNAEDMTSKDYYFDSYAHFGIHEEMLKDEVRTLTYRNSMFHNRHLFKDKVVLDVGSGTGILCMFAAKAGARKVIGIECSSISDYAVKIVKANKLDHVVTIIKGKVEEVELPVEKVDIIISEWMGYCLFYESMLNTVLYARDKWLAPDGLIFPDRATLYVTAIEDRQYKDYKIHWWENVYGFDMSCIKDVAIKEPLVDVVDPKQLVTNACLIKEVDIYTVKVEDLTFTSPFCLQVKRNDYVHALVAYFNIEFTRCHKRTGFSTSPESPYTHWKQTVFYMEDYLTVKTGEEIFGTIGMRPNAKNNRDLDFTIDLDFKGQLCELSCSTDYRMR
SIAE inh: blocks human sialic acid acetylesterase. Q9HAT2. SIAE FP-Rh probe binding, fluorescence polarization. inhibition, % at 9.66 µM. actives 0.69% (n = 370,000);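 active = inhibition above a cutoff: mean of compounds within the control limits plus 3 SD of those, cut at about 17% in these data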;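 note: 0% = plate median of compound wells and 100% = probe without SIAE protein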
GASC-1 inh: inhibitors of human GASC-1 (JMJD2C) demethylase | Q9H3R0 | GST-JMJD2C(1-420) H3K9me3 demethylation, DELFIA europium | inhibition, % at 2.35 µM | actives 0.069% (n = 330,000) | AID 2099;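 active = more than half of a compound's replicate wells show inhibition beyond 50%, single wells judged on their own value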;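 note: signal counts dimethyl H3K9 product captured on neutravidin plate; 0% = median of DMSO wells and 100% = 0.3 times that DMSO median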
mABHD4 FP: inhibits mouse alpha/beta hydrolase domain 4. inhibition, % at 8.92 µM. AID 720543. Q8VD66. actives 0.54% (n = 370,000). purified mABHD4, FP-Rh probe fluorescence polarization;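 active = inhibition exceeding the mean over every tested compound plus 3 SD, cut at about 30% in these data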;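 note: 0% = plate median of compound wells and 100% = S159A mutant with DMSO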
Target sequence (Q8VD66 whole entry, looked up, the tested form may be a part): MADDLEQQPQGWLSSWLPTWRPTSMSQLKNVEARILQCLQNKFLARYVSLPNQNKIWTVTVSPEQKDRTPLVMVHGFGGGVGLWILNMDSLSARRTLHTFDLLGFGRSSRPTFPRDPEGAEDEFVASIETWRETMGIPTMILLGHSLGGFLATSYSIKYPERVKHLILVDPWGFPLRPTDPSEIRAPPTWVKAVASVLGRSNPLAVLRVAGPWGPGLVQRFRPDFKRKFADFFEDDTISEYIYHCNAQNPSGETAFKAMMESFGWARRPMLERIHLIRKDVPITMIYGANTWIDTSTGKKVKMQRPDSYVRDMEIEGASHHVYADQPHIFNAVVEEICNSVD
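Test system: mouse ABHD4 enzyme, wild type. Reagent: FP-Rh fluorescent activity-based probe, added after compound pre-incubation. Timing: pre-incubation 45 min, probe exposure 60 min, at 25 °C. Technique: FP readout, ex 525 nm / em 598 nm. Benchmarks: high control S159A mutant with DMSO, low control median of compound wells.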
HTRA1 inhibitor: blocks human HTRA1 serine peptidase. Q92743. recombinant HTRA1, FP-rhodamine activity-based probe, fluorescence polarization. inhibition, % at 5.96 µM. actives 0.5% (n = 340,000); in the data active = inhibition above about 36%;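 note: 0% = enzyme with DMSO and 100% = wells lacking enzyme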
PRMT1 inh conf: PRMT1 (human) inhibition, FP confirmation; shares compounds with PRMT1 inh; recombinant His-PRMT1, activity-based probe fluorescence polarization; inhibition, % at 2.79 µM; actives 42% (n = 3,300);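 active = mean inhibition across replicates above the hit cutoff derived for the earlier primary screen, cut at about 22% in these data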
* = called active by the depositor; x = no result given.

SMILES | PRMT1 inh | SIAE inh | GASC-1 inh | mABHD4 FP | HTRA1 inhibitor | PRMT1 inh conf
Cc1cc(OC(C)CCN2CCC(C(O)(c3ccccc3)c3ccccc3)CC2)ccc1Br (stereo not drawn) | -3.2 | 1.6 | x | 22.0 | x | x
CCOC(=O)CNC(=O)CSc1nc(Cc2cccs2)nc2ccccc12 | 27.0* | -3.6 | 2.6 | 4.2 | -8.0 | 22.3*
Cc1ccc(NC(=O)Cn2sc3nc(C)cc(C)c3c2=O)c(Cl)c1 | 79.2* | -2.3 | 47.5 | 1.9 | 5.1 | 88.5*
O=C1N=c2ccccc2=C1c1sc(=S)n(CC2CCCO2)c1O (stereo not drawn) | -0.5 | 3.1 | 3.6 | 6.2 | 0.9 | x
CC(C)C[C@H]1COc2cccc(F)c2S(=O)(=O)N1Cc1cn(Cc2ccc(F)cc2)nn1 | 0.6 | -3.7 | x | -12.6 | x | x
C=CCNC(=O)N1CCC(c2nc3ccc(Cl)cc3[nH]2)CC1 | -4.9 | 1.6 | x | 1.1 | x | x
CCOC(=O)[C@]12CCC=C1N(Cc1ccc(Cl)cc1Cl)C(=O)[C@H](CC(=O)NCC1CCCCC1)C2 | 1.7 | -4.4 | x | 3.1 | x | x
Cc1ccc(/C=N/n2cc(-c3ccccc3)[nH]c2=S)s1 | 27.8* | -1.3 | -1.4 | 7.3 | 1.4 | 15.7
COc1cccc(CNC(=O)[C@H]2CCCN2C(=O)[C@H]2CCCN2)c1 | -0.6 | 2.5 | x | 4.7 | x | x
C[C@H](CO)N1C[C@H](C)[C@@H](CN(C)C(=O)Nc2ccc3c(c2)OCCO3)OCc2cn(nn2)CCCC1=O | -0.8 | 7.2 | x | -0.4 | x | x
COc1ccc(-c2oc3cc(OC(C)=O)cc(OC(C)=O)c3c(=O)c2OC)cc1 | -1.7 | -6.1 | x | -20.4 | -2.7 | x
CN1CCN(C(=O)c2cccc(-c3cc(O)c4ncccc4c3)c2)CC1 | -3.4 | 5.3 | 4.8 | 7.6 | 25.1 | x
O=C(O)COCc1nc2ccccc2s1 | 53.5* | -3.8 | -6.2 | 12.0 | -0.3 | 8.5
COc1ccc(N2C(=O)CC(NC3CC3)C2=O)cc1 (stereo not drawn) | 31.7* | 8.6 | 28.7 | 1.1 | 7.2 | 1.6
O=C1C(Cl)=C(N2CCCCC2)C(=O)N1c1ccccc1Cl | 17.1 | 13.9 | -23.8 | 4.9 | -7.5 | x
Cc1ccc(N=Nc2c(N)nn3c(C)cc(C)nc23)cc1 | 1.4 | -1.8 | -1.6 | 2.7 | 4.9 | x
O=C(c1ccc(-c2cccc([N+](=O)[O-])c2)o1)N1CCN(c2ccc([N+](=O)[O-])cc2)CC1 | 2.8 | 2.8 | x | 4.1 | -6.2 | x
O=c1c([N+](=O)[O-])c(Cl)c2ccccc2n1Cc1ccccc1 | 42.6* | 6.0 | x | 6.9 | x | 36.0*
O=S(=O)(Nn1c(O)c(C=C2N=c3ccccc3=N2)sc1=S)c1ccccc1 | 17.4 | -5.2 | -12.0 | 14.3 | -5.2 | x
Cc1ccc(CN2CCC2(C)C(=O)NC2CCc3ccccc32)cc1 (stereo not drawn) | 0.1 | 2.1 | x | 1.8 | x | x
O=C(Nc1cccc(S(=O)(=O)Nc2ccccc2F)c1)c1ccc2ccccc2n1 | 43.1* | -11.6 | 21.8 | -17.3 | -48.6 | 12.1
CC(=O)NC(Cc1ccc2c(c1)OCO2)C(=O)N1CCCN(C(C)=O)CC1 (stereo not drawn) | 6.3 | 1.0 | x | 1.2 | x | x
CCc1ccc(S(=O)(=O)Nc2ccc(O)c3ccccc23)cc1 | 6.2 | -4.4 | 5.0 | 28.9 | 1.9 | x
Cc1cc(C(=O)OCC(=O)NC2CCS(=O)(=O)C2)c2ccccc2n1 (stereo not drawn) | -1.0 | -6.7 | 1.2 | -1.7 | -1.3 | x
Cc1cccc2cc3c(N)c(C(=O)N4CCc5ccccc54)sc3nc12 | 30.7* | -0.4 | -10.9 | 9.4 | -3.8 | 4.2
SMILES | PRMT1 inh | SIAE inh | GASC-1 inh | mABHD4 FP | HTRA1 inhibitor | PRMT1 inh conf
C=CCN(Cc1ccc(OC)cc1OC)C(C#Cc1ccccc1)c1ccccc1 (stereo not drawn) | 3.2 | -0.5 | x | -5.2 | x | x
CCN(CC)CCSc1nc(O)c(-c2ccccc2)c(=O)n1-c1ccccc1 | 25.2* | 3.2 | -1.8 | -4.2 | 1.4 | 15.7
COc1ccccc1/C=C/C=C1\Oc2c(ccc(O)c2CN(C)C)C1=O | 27.5* | -7.2 | 5.5 | 2.3 | 6.2 | 16.1
CC(=O)NC(c1cccs1)c1cc([N+](=O)[O-])c2cccnc2c1O (stereo not drawn) | 3.6 | 5.3 | -34.6 | 20.8 | 30.5 | x
Cc1ccc(N2C(=O)CC(Sc3ncn[nH]3)C2=O)cc1C (stereo not drawn) | 60.9* | 3.8 | -5.3 | 4.7 | -2.7 | 43.7*
CC(C)CNC(=O)CC1Oc2ccccc2NC1=O (stereo not drawn) | 3.8 | -0.8 | x | 3.2 | x | x
Cc1ccc(/C=C/C(=O)Nc2nn[nH]n2)o1 | 35.5* | 10.0 | -3.2 | 0.7 | -1.6 | 54.7*
CC1(OC(=O)CCc2ccccc2)C(=O)C=C2C=C(c3ccc(C#N)cc3)N(Cc3ccco3)C=C2C1=O (stereo not drawn) | 28.5* | 5.0 | 2.6 | 22.1 | 14.4 | 9.6
COCCNC(=O)C1Nc2ccc(OC(F)(F)F)cc2C2C=CCC12 (stereo not drawn) | 26.3* | 13.1 | -20.3 | 29.3 | 33.0 | 7.0
COc1ccccc1-c1ccc(/C=C2\C=CC(=O)O2)o1 | 43.9* | -0.3 | -3.3 | 11.9 | x | 3.1
O=C(NC1CCCCC1)C(c1ccccc1)n1c(=O)c(-c2ccco2)nc2ccccc21 (stereo not drawn) | 28.4* | -5.2 | x | 5.2 | x | 23.1*
O=C(NCc1ccc(F)c(F)c1)C1Cc2c(-c3ccc4c(c3)OCO4)ccnc2O1 (stereo not drawn) | -0.3 | -1.1 | x | -5.9 | x | x
COc1ccc(CCNC(=O)c2cnn(-c3ccccc3)c2N)cc1OC | -4.5 | -0.5 | x | -2.2 | x | x
COC(=O)C1CN(Cc2cn(Cc3ccc(OC)cc3)nn2)CCS(=O)(=O)N1Cc1ccc(C)cc1 (stereo not drawn) | 1.8 | 4.6 | x | 2.9 | x | x
CCOC(=O)c1c(-c2ccco2)csc1NC(=O)COC(=O)c1cnc(C)cn1 | 36.1* | 3.9 | -47.9 | 11.2 | -8.4 | 4.0
O=c1[nH]sc2ccccc12 | 72.3* | 8.4 | 106.2 | 4.7 | -4.3 | 85.6*
CCCCc1c(O)nc(SCC(=O)c2ccccc2)n(-c2ccccc2OC)c1=O | 40.2* | 4.7 | 4.3 | 4.2 | 6.6 | 14.2
COc1ccccc1NC(=O)Nc1nc(C(N)C2CCCCC2)cs1 (stereo not drawn) | 0.1 | -3.4 | x | 3.1 | x | x
CC(=O)N(C(C)=O)N1C(=O)c2cccc3c(N4CCOCC4)ccc(c23)C1=O | 28.2* | -0.8 | 14.9 | -2.5 | 0.8 | 7.1
Cc1cc(-c2ccccc2C(=O)O)on1 | 1.4 | 0.3 | -11.4 | 2.1 | 0.1 | x
O=c1c(-c2c(O)cc(O)c3c(=O)cc(-c4ccc(O)cc4)oc23)c(-c2ccc(O)cc2)oc2cc(O)cc(O)c12 | 4.8 | -36.2 | x | -70.8 | 12.2 | x
Cc1cccc(C)c1Nc1n[nH]c(=S)s1 | 31.9* | 11.3 | x | 0.5 | 1.4 | 8.0

Bioassay records (PubChem BioAssay)
